Assay results: paper PMC4168221 (Clinical Drug Investigation, 2014)
Entries after “also recorded” stand apart in the source; their conditions may differ. Like-named read-outs stand apart in the source and are kept apart here.

Experiments:
[1] = assay type: in vivo, human (Japanese patients with type 2 diabetes mellitus); conditions: for AUC∞ / C max / CL/F / Vd/F / t ½: mean (SD); for t max: median (range)
Summary of the method: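 Single oral dose (100 or 200 mg) given before breakfast in a two-period crossover. Blood was drawn pre-dose and at 0.5–72 h (13 samples) into K2EDTA, iced, centrifuged, and plasma stored at −20 °C. Parent drug was measured by HPLC–MS/MS (1–2,000 ng/mL). Metabolites were measured by acetonitrile precipitation then HPLC–MS/MS (5–10,000 ng/mL). Group ratios are least square means with 90 % CI.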

[2] = Urinary pharmacokinetics of unchanged canagliflozin; assay type: in vivo, human (Japanese patients with type 2 diabetes mellitus); conditions: for Ae0–72h% (cumulative urinary excretion rate from time zero to 72 h) / CLR: mean (SD)
Summary of the method: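 Per period, urine was collected at 11–0 h pre-dose, then 0–4.5, 4.5–10.5, 10.5–13, 13–24, 24–48 and 48–72 h after a single oral 100 or 200 mg dose. Volumes were recorded, and mixed aliquots were stored at −20 °C. Parent drug was measured by solid-phase extraction then HPLC–MS/MS (validated 1–2,000 ng/mL).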

[3] = tested on: urinary glucose excretion; test: 24-h urinary glucose excretion, change from baseline; assay type: in vivo, human (Japanese patients with type 2 diabetes mellitus); conditions: both doses
Summary of the method: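 Each crossover period gave one oral single dose of test compound (100 or 200 mg) 10 min before breakfast, with ≥14-day washout and fixed meals. Change was taken from the baseline day.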

[4] = Safety: adverse events after single doses; assay type: in vivo, human (Japanese patients with type 2 diabetes mellitus)
Summary of the method: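 Adverse events were recorded with intensity and relation to drug, then coded by system organ class and preferred term (MedDRA/J 15.0). Adverse drug reactions were events the investigator judged reasonably related. Also checked: laboratory tests, renal function, vital signs, body weight and 12-lead ECG. Patients were hospitalised and received single 100 and 200 mg oral doses in crossover.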

[5] = single dose of canagliflozin 100 mg; non-Japanese patients with normal renal function or mild renal impairment; cited from earlier work
[6] = Japanese patients with type 2 diabetes; cited from earlier work
[7] = tested on: blood glucose; conditions: phase III; non-Japanese type 2 diabetes patients with moderate renal impairment (eGFR ≥30 and <50 mL/min/1.73 m^2); cited from earlier work
[8] = cited from earlier work
[9] = tested on: urinary glucose excretion; conditions: cited from earlier work
[10] = canagliflozin 100 mg single dose
[11] = canagliflozin 100 mg single dose, moderate renal impairment (n = 12)
[12] = canagliflozin 100 mg, moderate renal impairment (n = 12)
[13] = canagliflozin 100 mg, normal renal function or mild renal impairment (n = 12)
[14] = canagliflozin 200 mg single dose
[15] = canagliflozin 200 mg single dose, moderate renal impairment (n = 12)
[16] = canagliflozin 200 mg, moderate renal impairment (n = 12)
[17] = canagliflozin 200 mg, normal renal function or mild renal impairment (n = 12)
[18] = Moderate renal impairment, canagliflozin 100 mg (n = 12)
[19] = Moderate renal impairment, canagliflozin 200 mg (n = 12)
[20] = Normal renal function or mild renal impairment, canagliflozin 100 mg (n = 12)
[21] = Normal renal function or mild renal impairment, canagliflozin 200 mg (n = 12)
[22] = single doses of 100 and 200 mg, all patients

## Cc1ccc([C@@H]2O[C@H](CO)[C@@H](O)[C@H](O)[C@H]2O)cc1Cc1ccc(-c2ccc(F)cc2)s1 [Canagliflozin, canagliflozin]
[1]; 100 and 200 mg single doses
  time to reach maximum concentration (C max), median: ≤ 1 h
[1]; [10]
  AUC∞ ratio (90 % CI) of least square means, moderate renal impairment relative to normal renal function or mild renal impairment: 1.258 (1.061–1.490)
  C max ratio (90 % CI) of least square means, moderate renal impairment relative to normal renal function or mild renal impairment: 0.982 (0.821–1.173)
[1]; canagliflozin 100 mg single dose, listed as canagliflozin
  AUC∞ ratio (90 % CI) of least square means, moderate renal impairment relative to normal renal function or mild renal impairment: 1.258 [1.061–1.490]
[1]; [11]
  AUC∞: 8,766 (2551) ng·h/mL
  C max: 1,197.13 (310.56) ng/mL
[1]; [12]
  CL/F: 12.15 (2.87) L/h
  Vd/F: 264 (81) L
  t ½: 15.50 (4.35) h
  t max: 1.0 (1.0–3.0) h
[1]; [13]
  CL/F: 15.24 (3.65) L/h
  Vd/F: 269 (66) L
  t ½: 12.58 (3.14) h
  t max: 1.0 (1.0–3.0) h
[1]; [14]
  AUC∞ ratio (90 % CI) of least square means, moderate renal impairment relative to normal renal function or mild renal impairment: 1.216 (1.026–1.441)
  C max ratio (90 % CI) of least square means, moderate renal impairment relative to normal renal function or mild renal impairment: 0.989 (0.827–1.182)
[1]; canagliflozin 200 mg single dose, listed as canagliflozin
  AUC∞ ratio (90 % CI) of least square means, moderate renal impairment relative to normal renal function or mild renal impairment: 1.216 [1.026–1.441]
[1]; [15]
  AUC∞: 17,835 (4434) ng·h/mL
  C max: 2,333.36 (414.90) ng/mL
[1]; [16]
  CL/F: 11.73 (2.36) L/h
  Vd/F: 242 (67) L
  t ½: 15.15 (6.68) h
  t max: 1.0 (1.0–2.0) h
[1]; [17]
  CL/F: 14.43 (3.73) L/h
  Vd/F: 244 (53) L
  t ½: 12.10 (2.66) h
  t max: 1.0 (1.0–6.0) h
[1]; patients with normal or mild renal impairment, both doses
  half-life (t ½): over 12 h
[1]; single dose of 100 mg, Japanese population with mild or no renal impairment
  AUC from time zero to 24 h: 5,645 ng·h/mL
[2]; % of the dose, both doses
  amount of canagliflozin excreted into urine from 0 to 72 h (urinary excretion ratio of unchanged drug): < 1%
[2]; [12]
  Ae0–72h% (cumulative urinary excretion rate from time zero to 72 h): 0.538 (0.229) %
  CLR: 0.064 (0.021) L/h
[2]; [13]
  Ae0–72h% (cumulative urinary excretion rate from time zero to 72 h): 0.541 (0.168) %
  CLR: 0.085 (0.037) L/h
[2]; [16]
  Ae0–72h% (cumulative urinary excretion rate from time zero to 72 h): 0.480 (0.143) %
  CLR: 0.058 (0.022) L/h
[2]; [17]
  Ae0–72h% (cumulative urinary excretion rate from time zero to 72 h): 0.559 (0.182) %
  CLR: 0.080 (0.029) L/h
[3]
  ΔUGE24 h in moderate renal impairment relative to normal renal function or mild renal impairment: approximately 70%
[4]; [18]
  Adverse events Total: Incidence: 25.0%
  Adverse events Total: No. of events: 3
  Adverse events Total: No. of subjects: 3
  Back pain: Incidence: 0.0%
  Back pain: No. of events: 0
  Back pain: No. of subjects: 0
  Blood CPK increased: Incidence: 0.0%
  Blood CPK increased: No. of events: 0
  Blood CPK increased: No. of subjects: 0
  Blood creatinine increased: Incidence: 0.0%
  Blood creatinine increased: No. of events: 0
  Blood creatinine increased: No. of subjects: 0
  Blood glucose increased: Incidence: 0.0%
  Blood glucose increased: No. of events: 0
  Blood glucose increased: No. of subjects: 0
  Constipation: Incidence: 0.0%
  Constipation: No. of events: 0
  Constipation: No. of subjects: 0
  Diarrhea: Incidence: 0.0%
  Diarrhea: No. of events: 0
  Diarrhea: No. of subjects: 0
  Nasopharyngitis: Incidence: 8.3%
  Nasopharyngitis: No. of events: 1
  Nasopharyngitis: No. of subjects: 1
  Pollakiuria: Incidence: 8.3%
  Pollakiuria: No. of events: 1
  Pollakiuria: No. of subjects: 1
  Protein urine present: Incidence: 8.3%
  Protein urine present: No. of events: 1
  Protein urine present: No. of subjects: 1
[4]; [19]
  Adverse events Total: Incidence: 8.3%
  Adverse events Total: No. of events: 1
  Adverse events Total: No. of subjects: 1
  Back pain: Incidence: 0.0%
  Back pain: No. of events: 0
  Back pain: No. of subjects: 0
  Blood CPK increased: Incidence: 0.0%
  Blood CPK increased: No. of events: 0
  Blood CPK increased: No. of subjects: 0
  Blood creatinine increased: Incidence: 0.0%
  Blood creatinine increased: No. of events: 0
  Blood creatinine increased: No. of subjects: 0
  Blood glucose increased: Incidence: 0.0%
  Blood glucose increased: No. of events: 0
  Blood glucose increased: No. of subjects: 0
  Constipation: Incidence: 0.0%
  Constipation: No. of events: 0
  Constipation: No. of subjects: 0
  Diarrhea: Incidence: 0.0%
  Diarrhea: No. of events: 0
  Diarrhea: No. of subjects: 0
  Nasopharyngitis: Incidence: 8.3%
  Nasopharyngitis: No. of events: 1
  Nasopharyngitis: No. of subjects: 1
  Pollakiuria: Incidence: 0.0%
  Pollakiuria: No. of events: 0
  Pollakiuria: No. of subjects: 0
  Protein urine present: Incidence: 0.0%
  Protein urine present: No. of events: 0
  Protein urine present: No. of subjects: 0
[4]; [20]
  Adverse events Total: Incidence: 16.7%
  Adverse events Total: No. of events: 3
  Adverse events Total: No. of subjects: 2
  Back pain: Incidence: 8.3%
  Back pain: No. of events: 1
  Back pain: No. of subjects: 1
  Blood CPK increased: Incidence: 0.0%
  Blood CPK increased: No. of events: 0
  Blood CPK increased: No. of subjects: 0
  Blood creatinine increased: Incidence: 0.0%
  Blood creatinine increased: No. of events: 0
  Blood creatinine increased: No. of subjects: 0
  Blood glucose increased: Incidence: 0.0%
  Blood glucose increased: No. of events: 0
  Blood glucose increased: No. of subjects: 0
  Constipation: Incidence: 8.3%
  Constipation: No. of events: 1
  Constipation: No. of subjects: 1
  Diarrhea: Incidence: 8.3%
  Diarrhea: No. of events: 1
  Diarrhea: No. of subjects: 1
  Nasopharyngitis: Incidence: 0.0%
  Nasopharyngitis: No. of events: 0
  Nasopharyngitis: No. of subjects: 0
  Pollakiuria: Incidence: 0.0%
  Pollakiuria: No. of events: 0
  Pollakiuria: No. of subjects: 0
  Protein urine present: Incidence: 0.0%
  Protein urine present: No. of events: 0
  Protein urine present: No. of subjects: 0
[4]; [21]
  Adverse events Total: Incidence: 25.0%
  Adverse events Total: No. of events: 4
  Adverse events Total: No. of subjects: 3
  Back pain: Incidence: 0.0%
  Back pain: No. of events: 0
  Back pain: No. of subjects: 0
  Blood CPK increased: Incidence: 8.3%
  Blood CPK increased: No. of events: 1
  Blood CPK increased: No. of subjects: 1
  Blood creatinine increased: Incidence: 8.3%
  Blood creatinine increased: No. of events: 1
  Blood creatinine increased: No. of subjects: 1
  Blood glucose increased: Incidence: 8.3%
  Blood glucose increased: No. of events: 1
  Blood glucose increased: No. of subjects: 1
  Constipation: Incidence: 0.0%
  Constipation: No. of events: 0
  Constipation: No. of subjects: 0
  Diarrhea: Incidence: 0.0%
  Diarrhea: No. of events: 0
  Diarrhea: No. of subjects: 0
  Nasopharyngitis: Incidence: 8.3%
  Nasopharyngitis: No. of events: 1
  Nasopharyngitis: No. of subjects: 1
  Pollakiuria: Incidence: 0.0%
  Pollakiuria: No. of events: 0
  Pollakiuria: No. of subjects: 0
  Protein urine present: Incidence: 0.0%
  Protein urine present: No. of events: 0
  Protein urine present: No. of subjects: 0
[4]; [22]
  adverse events considered related to the study drug: Only one case of pollakiuria and one of diarrhea were considered to be related to the study drug
  hypoglycemia: no patient developed hypoglycemia; also recorded: None of the patients developed hypoglycemia; also recorded: no cases of hypoglycemia
[5]
  mean 24-h urinary excretion ratio: 0.55%
[6]
  body weight: significantly reduced
[7]
  blood glucose-lowering effect compared with placebo: significant blood glucose-lowering effect

## OC[C@H]1O[C@@H](c2ccc(Cl)c(Cc3ccc(O[C@H]4CCOC4)cc3)c2)[C@H](O)[C@@H](O)[C@@H]1O [empagliflozin]
[8]
  CLR in patients with moderate renal impairment: decreased
  systemic exposure in patients with moderate renal impairment: moderately increased

## CCOc1ccc(Cc2cc([C@@H]3O[C@H](CO)[C@@H](O)[C@H](O)[C@H]3O)ccc2Cl)cc1 [dapagliflozin]
[8]
  C max and AUC as a function of renal function: increased incrementally with declining renal function

## OC[C@H]1O[C@@H](c2ccc(F)c(Cc3cc4ccccc4s3)c2)[C@H](O)[C@@H](O)[C@@H]1O [Ipragliflozin]
[9]
  UGE in each estimated GFR (eGFR) class: significantly increased
